From the EternaBench riboswitch data

System: MS2 coat protein
Experiment: apparent Kd, MS2 coat protein; higher = weaker binding; RNA-MaP array; FMN 200 µM where present
In short: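 The apparent Kd is reported as the median of filtered per-cluster binding-curve fits. To get these curves, designs transcribed by stalled E. coli RNA polymerase on Illumina sequencing-chip clusters were titrated with SNAP-549-labelled MS2 coat protein from 0.7 or 1.5 nM, doubling to 3 µM. Titrations were run without and then with constant ligand in 100 mM Tris-HCl pH 7.5, 80 mM KCl, 4 mM MgCl2, BSA, DTT, yeast tRNA and Tween-20, and green signal was normalised to red-channel RNA signal and control-cluster median Fmax.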

[1] = designed as: OFF switch for flavin mononucleotide, no ligand
[2] = ligand present: flavin mononucleotide, designed as: OFF switch for flavin mononucleotide
[3] = designed as: ON switch for flavin mononucleotide, no ligand
[4] = ligand present: flavin mononucleotide, designed as: ON switch for flavin mononucleotide

Sequence | apparent Kd [1] [nM] | apparent Kd [2] [nM] | apparent Kd [3] [nM] | apparent Kd [4] [nM]
CGCAAGUCAGGAUAUUCGACUGGUCCAUCUGUGGAUCAGUAGGAGAAGGGACAUGAGGAUCACCCAUGUUUGUU | 30.7 | 46.9 |  | 
CGCACUGAUAGAGGAUAUGUUUAACAUGAGGAUCACCCAUGUGUACAAGGAUCAAUAUAUAAGUAACAGAAGGCUAUUAGUGCG | 13.9 | 13.4 |  | 
CGCACUUAGCGAGGAUAUGUAAAACAUGAGGAUCACCCAUGUGAUUUAGUAUCAAUUUUAAUGAAACAGAAGGCGCUUAGUGCG | 8.26 | 8.91 |  | 
CGCAUCUCUACAAUUCCUUCACAUGAGGAUCACCCAUGUAGGGAGGAUAUGCAAGCUUAUUGGCGGCAGAAGGCCCUGCAAUGG | 142 | 127 |  | 
CGCAUGCGUAGUAUUAGUUGCUGACAGGAUAUGACAUGAGGAUCACCCAUGUGAAAUAAGAAGAGUCAGAAGGGUCACGAUGCG | 16.8 | 9.58 |  | 
CGCCCGUAAGGAUAUACAUGAGGAUCACCCAUGUCGGUAACCGAAGGGCGAUACCUUUGUAGAAGGUACUGCGU | 14.8 | 13.7 |  | 
CGCGAAAACAUAGGAUAUUGAUACAUGAGGAUCACCCAUGUCAACCAUGAAGCUCGAAUUGUUGACAAGAAGGAUGAGGUCGCG |  |  | 77.1 | 57.2
CGCGAACAGGCUAACAUGAGGAUCACCCAUGUGGACUCAUGGUAGGAUAUCGGGAAGGAGGAAACCGAGAAGGGCCGGUGAGCA |  |  | 218 | 38.9
CGCGGACAAGAGAAGGCCAGACCUUGGAACCUAAGGCACCGCUAGGCAUGGAGGAUAUCUUGACAUGAGGAUCACCCAUGUACA |  |  | 109 | 40.9
CGCUAAGAGAACUAUUAGAGAAGACAUGAGGAUCACCCAUGUAGAAGGACAACGGAAUAAACGUUGUAGGAUAUACACUUAGCG | 22.6 | 17 |  | 
CGCUAAUAAUUAAUAUUAAUUGUACAGGAUAUGUAACAUGAGGAUCACCCAUGUAUUGGGUUUAAACAGAAGGGUAUAUUAGCG | 387 | 92.4 |  | 
CGCUACGUUUCGUAGCAGUGUCAUCGAGAAGGCCCUGACAUGAGGAUCACCCAUGUUCCUGAAAAGGAGGAUAUCGAUGAUACA |  |  | 8.86 | 7.04
CGCUAUGACAUAGGAUAUUGGUACAUGAGGAUCACCCAUGUCAACUUUUUAGCAUAAUUUGUUGACAAGAAGGAUGUGGUAGCG |  |  | 54.1 | 12.6
CGCUAUUAUGUAGGAUAUACAUUUUUUAUGUAUGUAGAAGGACAUGAGGAUCACCCAUGUAAAUUAAUUUUAAUUAUCUUAGCG | 16.4 | 13.3 |  | 
CGCUCUAUAUAUUAGGCAAGAAUCAGAAGGCGUUACAUGAGGAUCACCCAUGUUUUGUAUAGUAACGAGGAUAUGAUAUGAGCG | 13.6 | 14.5 |  | 
CGGAACAUGAGGAUCACCCAUGUAGCUACUUAAAGGUGCUACAGAAGGGACAUUGCGCGUCAUGGUCAGGAUAUGUAGGGCUGA |  |  | 379 | 108
CGGAUGUGAGGAUAUACAUGAGGAUCACCCAUGUGAGCCAGCUAGCUGACUGGCUCGUGUAGAAGGCACGUCUG | 15.5 | 28.9 |  | 
CGGCAAUGACGAGGAUAUAGACAUGAGGAUCACCCAUGUAACAGUAUUACAGGGCGUCUUCUCGGCUAGAAGGCGUUCUAUGCC | 59.4 | 62.6 |  | 
CGGCCAUAUCGAGGAUAUAAGUCUAGGACAUGAGGAUCACCCAUGUAUGUCUUAGAAGGCGAUAUGGCCAGCCUGUUACAGGCA |  |  | 28.9 | 5.83
CGGGAUUCCUGAGGAUAUGGAGCUGUCUACCUGGGCGACAUGAGGAUCACCCAUGUAGAACGCCUCCAGAAGGCAGCGAGAUUG | 27.3 | 23.8 |  | 
CGGGCUGCCAGAGGAUAAUGGACAUGAGGAUCACCCAUGUGUCAGGAUAUGGGUUUCACAUGGACUCAGAAGGGACCAGCCCGA |  |  | 82.5 | 22.4
CGGGCUGCUGUGAGGAUAUGCCUGUGGGUGCGUGGGUAGAAGGCACAUGAGGAUCACCCAUGUCCUGCGGCUCG | 736 | 537 |  | 
CGGGUAUAUCGAGGAUAUAAGUCUAGGACAUGAGGAUCACCCAUGUAUGUCUUAGAAGGCGAUAUACCCAGCCUGUUACAGGCA |  |  | 31 | 6.37
CGGUCGAUGUAAGGAUAUCGACUGGAUAACAGUCGAGAAGGUACAUGAGGAUCACCCAUGUAAUCCAAUAAUAAAUAACGACCG | 11.4 | 23.2 |  | 
CGUAUAUGGGAGAAGGCAUGUUCCAAAGGGCCAUGAGGAUAUCCUAAGUGUACGCUUUGCGACAUGAGGAUCACCCAUGUAGCA |  |  | 8.95 | 6.34
CGUAUGUGAGGAUAUGACAAUGGUAUCUUCGGAUACCAUUGUCAGAAGGAACAUGAGGAUCACCCAUGUAGAUC | 53.2 | 110 |  | 
CGUCCUUAGUGAGGAUAUCAGAAACUACGGAAAUGAGAAGGCACAUGAGGAUCACCCAUGUAAAUAACGGCCGGUCUUGGCAGC | 7.27 | 15.2 |  | 
CGUCGUCUACGACGCACAUGAGGAUCACCCAUGUGGCAGACACAGGAUAUCCGUUGGAAUGUCCAGGAGAAGGGUGAUCGCAUA |  |  | 38.6 | 77.5
